For assay [1], the target named is T1, Cannabinoid receptor 2 (Homo sapiens, UniProt P34972). The assay can be described thus: Agonist activity at human CB2 receptor expressed in CHO cells at 10 uM by [35]GTPgammaS binding assay relative to HU210. In kind it is functional, cell-based. The method, boiled down:
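Human CB2 stably expressed in CHO cells; agonist-stimulated binding of the nonhydrolyzable GTP analogue [35S]GTPγS, run as described by Savinainen et al. Single test concentration 10 µM. Response expressed as percentage of the full CB1/CB2 agonist HU-210. Mean ± SEM of at least three experiments performed in duplicate.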
In general terms: GTPγS resists hydrolysis and so accumulates on activated G proteins.

The target of assay [2] is Cannabinoid receptor 1 (Rattus norvegicus) (UniProt P20272). The assay can be described thus: Agonist activity at rat cerebellar membrane CB1 receptor at 10 uM by [35]GTPgammaS binding assay relative to basal level. In kind it is functional. The method, boiled down: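 Rat cerebellar membranes (CB1) used to screen for CB1 agonism and antagonism, per a previously described method. [35S]GTPγS binding with compounds at 10 µM. Results given as % basal; mean ± SEM of at least three duplicate experiments.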

For assay [3], the target named is T1, Cannabinoid receptor 2. The assay can be described thus: Agonist activity at human CB2 receptor expressed in CHO cells by [35]GTPgammaS binding assay. In kind it is functional, cell-based. The method, boiled down: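 hCB2 stably expressed in CHO cells; [35S]GTPγS binding stimulated by agonist, procedure of Savinainen et al. Full concentration–response curves were run only for compounds giving over 50% relative activity at 10 µM. EC50 and Emax were obtained by nonlinear regression fitted to a sigmoidal concentration–response equation.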

The results in this text go back to ChEMBL document CHEMBL1153027, “Synthesis of quinolinyl and isoquinolinyl phenyl ketones as novel agonists for the cannabinoid CB2 receptor” (Bioorg Med Chem, 2009).

Cannabinoid receptor 1 (Rattus norvegicus), sequence (P20272 whole entry): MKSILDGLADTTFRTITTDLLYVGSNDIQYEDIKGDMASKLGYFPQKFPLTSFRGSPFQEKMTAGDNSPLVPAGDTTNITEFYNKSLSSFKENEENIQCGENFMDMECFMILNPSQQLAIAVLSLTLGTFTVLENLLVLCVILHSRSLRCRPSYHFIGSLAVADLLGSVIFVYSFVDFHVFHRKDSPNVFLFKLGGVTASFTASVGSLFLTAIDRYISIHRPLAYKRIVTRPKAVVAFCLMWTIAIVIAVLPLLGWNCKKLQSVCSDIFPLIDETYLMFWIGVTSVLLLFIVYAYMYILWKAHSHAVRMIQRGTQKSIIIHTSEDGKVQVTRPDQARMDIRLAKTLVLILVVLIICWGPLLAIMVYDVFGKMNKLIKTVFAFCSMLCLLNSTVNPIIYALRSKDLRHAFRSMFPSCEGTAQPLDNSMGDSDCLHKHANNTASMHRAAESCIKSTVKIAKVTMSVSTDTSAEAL
T1 sequence (P34972 whole entry): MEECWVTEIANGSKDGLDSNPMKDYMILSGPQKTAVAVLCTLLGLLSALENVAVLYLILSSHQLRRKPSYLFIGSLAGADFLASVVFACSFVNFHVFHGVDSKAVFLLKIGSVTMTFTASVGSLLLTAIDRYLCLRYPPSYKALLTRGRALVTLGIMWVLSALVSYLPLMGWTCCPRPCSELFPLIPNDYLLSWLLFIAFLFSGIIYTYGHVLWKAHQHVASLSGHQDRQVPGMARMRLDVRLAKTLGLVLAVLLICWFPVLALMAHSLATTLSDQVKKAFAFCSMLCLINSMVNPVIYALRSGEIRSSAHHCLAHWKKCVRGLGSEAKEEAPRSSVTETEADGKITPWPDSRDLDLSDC

By Emax is commonly meant the size of the effect at its maximum, as opposed to the concentration needed. In general, EC50 refers to the concentration that produces a half-maximal response. Turning to `CN(C)c1ccc(C(=O)c2ccc3ccccc3n2)cc1`, the maximal response (Emax) on Cannabinoid receptor 2 [1] came out at 62%. In assay [2], this compound had an Activity of 101%. The compound further showed an EC50 on Cannabinoid receptor 2 [3] of 6310 nM.

The compound `CN(C)c1ccccc1C(=O)c1nccc2ccccc12` gave a maximal effect (Emax) at Cannabinoid receptor 2 [1] of 95%. In assay [2], this compound showed an Activity of 116%. The compound further gave a concentration giving a half-maximal response (EC50) at Cannabinoid receptor 2 [3] of 631 nM. The matching figures for `COc1ccccc1C(=O)c1ccc2ccccc2n1`: 53%, 106% and 2510 nM.

For the compound `O=C(c1ccccc1)c1ccc2ccccc2n1`, on Cannabinoid receptor 2 [1], the Emax was 52%. For the same compound, the Activity in assay [2] came out at 103%. The EC50 on Cannabinoid receptor 2 [3] was 7940 nM. `O=C(c1cccc(C(F)(F)F)c1)c1ccc2ccccc2n1` gave an Emax on Cannabinoid receptor 2 [1] of 42%. The compound also displayed an Activity in assay [2] of 102%. On Cannabinoid receptor 2 [3], this compound showed an EC50 of 5010 nM. `CC(C)Oc1ccc(C(=O)c2ccc3ccccc3n2)cc1` displayed an Activity in assay [2] of 102%. In assay [2], `CCOc1ccc(C(=O)c2ccc3ccccc3n2)cc1` displayed an Activity of 100%. As for `O=C(c1ccc(C(F)(F)F)cc1)c1nccc2ccccc12`, the Emax on Cannabinoid receptor 2 [1] was found to be 57%. The same compound gave an Activity in assay [2] of 95%. The same compound had an EC50 at Cannabinoid receptor 2 [3] of 3160 nM. The compound `CN(C)c1ccccc1C(=O)c1ccc2ccccc2n1` showed an Emax at Cannabinoid receptor 2 [1] of 91%. The Activity in assay [2] is 101%. The concentration for a half-maximal effect (EC50) on Cannabinoid receptor 2 [3] was 794 nM. In assay [2], `O=C(c1ccc(F)cc1)c1nccc2ccccc12` yielded an Activity of 104%. Same read-out and setting: the figure for `O=C(c1cccc(F)c1)c1ccc2ccccc2n1` is 106%; for `O=C(c1cc(C(F)(F)F)cc(C(F)(F)F)c1)c1ccc2ccccc2n1` it is 108%.

Compound `COc1ccc(C(=O)c2nccc3ccccc23)cc1` registered an Activity in assay [2] of 85%.

`COc1cccc(C(=O)c2nccc3ccccc23)c1` returned an Activity in assay [2] of 112%. `O=C(c1ccccc1)c1nccc2ccccc12`: the Activity in assay [2] is 102%. As for `CN(C)c1ccc(C(=O)c2nccc3ccccc23)cc1`, on Cannabinoid receptor 2 [1], the Emax came out at 68%. The compound further displayed an Activity in assay [2] of 99%. The compound also showed an EC50 at Cannabinoid receptor 2 [3] of 2510 nM.

In turn, `O=C(c1ccc(Cl)cc1)c1ccc2ccccc2n1` showed an Emax at Cannabinoid receptor 2 [1] of 63%. Also, in assay [2], the Activity came out at 101%. Besides, the concentration giving a half-maximal response (EC50) on Cannabinoid receptor 2 [3] was 3980 nM. In assay [2], `O=C(c1ccc(Cl)c(Cl)c1)c1nccc2ccccc12` displayed an Activity of 111%. Still for that read-out and setting: the figure for `CCCOc1ccc(C(=O)c2ccc3ccccc3n2)cc1` is 108%.

Turning to `O=C(c1ccc(F)cc1)c1ccc2ccccc2n1`, in assay [2], the Activity was determined as 99%. On to `COc1cccc(C(=O)c2ccc3ccccc3n2)c1`, for which the Emax at Cannabinoid receptor 2 [1] amounted to 54%. The same compound showed an Activity in assay [2] of 102%. On Cannabinoid receptor 2 [3], this compound showed a 50% effective concentration (EC50) of 2000 nM. Compound `O=C(c1cccc(F)c1)c1nccc2ccccc12` had an Activity in assay [2] of 99%. Same read-out and setting: to `COc1ccc(C(=O)c2ccc3ccccc3n2)cc1` belongs 108%; to `O=C(c1cccc(C(F)(F)F)c1)c1nccc2ccccc12`, 106%; to `O=C(c1ccc(Cl)cc1)c1nccc2ccccc12`, 101%. `O=C(c1ccccc1C(F)(F)F)c1nccc2ccccc12`: at Cannabinoid receptor 2 [1], the maximum response (Emax) is 72%. In assay [2], this compound gave an Activity of 112%. Besides, at Cannabinoid receptor 2 [3], the EC50 was 501 nM. Consider `O=C(c1ccc(Cl)c(Cl)c1)c1ccc2ccccc2n1`, for which the Activity in assay [2] was 100%. Same read-out and setting: to `O=C(c1cc(C(F)(F)F)cc(C(F)(F)F)c1)c1nccc2ccccc12` belongs 101%. `O=C(c1ccc2ccccc2n1)c1ccccc1C(F)(F)F` returned a maximum response (Emax) at Cannabinoid receptor 2 [1] of 87%. The compound also had an Activity in assay [2] of 102%. The same compound had an EC50 at Cannabinoid receptor 2 [3] of 2000 nM. In assay [2], `O=C(c1ccc(C(F)(F)F)cc1)c1ccc2ccccc2n1` returned an Activity of 105%.
